Experimental data taken from ChEMBL document CHEMBL5303300, “EUbOPEN Chemogenomics Library - Multiplex” (2023).
Values joined by “and” are separate entries in the source; they are usually repeats but may differ in a detail not shown here. Equal values may be shown once. *1 amine or outer side, *2 acyl side, *3 side chain or, on linkers, in order; H or OH if unused. Where a SMILES comes first, the peptide text is derived from it. Bridges are numbered along the chain shown (N, C = ends). Roman numbers before positions name the chains, in order. [ ]: non-standard residue; d: D form. Hexamethylenediamine = C(CCCN[*:2])CCN[*:1]; Dip = N[C@H](C(=O)O)C(c1ccccc1)c1ccccc1; Chg = N[C@H](C(=O)O)C1CCCCC1; NMeA = CN[C@@H](C)C(=O)O

Test system: Fibroblast
Assay: Multiplex assay against human fibroblast
Assay type: toxicity, cell-based
Conditions: number of replicates 2
Summary of the method: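 Values for tubulin, mitochondrial-mass and membrane-permeability phenotypes are per cents of cells with healthy nuclei. These cells were identified by CellPathfinder machine-learning gating of live cells that had been stained at seeding with Hoechst33342, BioTracker Green Microtubule Cytoskeleton Dye, MitoTracker Red and Annexin V Alexa Fluor 680 and imaged on a CQ1 microscope at 37°C and 5% CO2 after compound addition. The gating first set Hoechst high-intensity objects apart from normal cells, then split normal cells into healthy, pyknosed or fragmented nuclei, and pyknosed cells into mitotic or apoptotic.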

[1] = 12 h, 1 µM, compound concentration 1 uM
[2] = 12 h, 10 µM, compound concentration 10 uM
[3] = 24 h, 1 µM, compound concentration 1 uM
[4] = 24 h, 10 µM, compound concentration 10 uM
[5] = 48 h, 1 µM, compound concentration 1 uM
[6] = 48 h, 10 µM, compound concentration 10 uM

CN[C@@H](C)C(=O)N[C@H](C(=O)N1CCC[C@H]1C(=O)N[C@H](C(=O)NCCCCCCNC(=O)[C@@H](NC(=O)[C@@H]1CCCN1C(=O)[C@@H](NC(=O)[C@H](C)NC)C1CCCCC1)C(c1ccccc1)c1ccccc1)C(c1ccccc1)c1ccccc1)C1CCCCC1 (I: H-[NMeA][Chg]P[Dip] / II: H-[NMeA][Chg]P[Dip]; linker I:C-II:C via Hexamethylenediamine)
Population Apoptotic (%) [1]: 29% and 33% | Population Fragmented Nuclei (%) [1]: 14% and 9% | Population Healthy Nuclei (%) [1]: 64% and 70% | Population Hoechst High Intensity Objects (%) [1]: 0% | Population Membrane Permeable-Phenotype (%) [1]: 5% and 3% | Population Mitochondria Different-Phenotype (%) [1]: 0% and 3% | Population Mitotic Cells (%) [1]: 70% and 66% | Population Normal (%) [1]: 100% | Population Pyknosed Nuclei (%) [1]: 21% and 20% | Population Tubulin-Different-Phenotype (%) [1]: 18% and 9% | Total Cell Count [1]: 205 and 174 | Population Apoptotic (%) [2]: 43% and 60% | Population Fragmented Nuclei (%) [2]: 15% and 11% | Population Healthy Nuclei (%) [2]: 55% | Population Hoechst High Intensity Objects (%) [2]: 0% | Population Membrane Permeable-Phenotype (%) [2]: 4% and 3% | Population Mitochondria Different-Phenotype (%) [2]: 6% and 15% | Population Mitotic Cells (%) [2]: 56% and 39% | Population Normal (%) [2]: 100% and 99% | Population Pyknosed Nuclei (%) [2]: 29% and 33% | Population Tubulin-Different-Phenotype (%) [2]: 59% and 55% | Total Cell Count [2]: 210 and 251 | Population Apoptotic (%) [3]: 43% and 45% | Population Fragmented Nuclei (%) [3]: 9% and 10% | Population Healthy Nuclei (%) [3]: 68% and 66% | Population Hoechst High Intensity Objects (%) [3]: 0% | Population Membrane Permeable-Phenotype (%) [3]: 5% and 4% | Population Mitochondria Different-Phenotype (%) [3]: 4% and 2% | Population Mitotic Cells (%) [3]: 56% and 55% | Population Normal (%) [3]: 100% and 99% | Population Pyknosed Nuclei (%) [3]: 21% and 22% | Population Tubulin-Different-Phenotype (%) [3]: 24% and 16% | Total Cell Count [3]: 203 and 176 | Population Apoptotic (%) [4]: 72% and 60% | Population Fragmented Nuclei (%) [4]: 22% and 20% | Population Healthy Nuclei (%) [4]: 48% and 60% | Population Hoechst High Intensity Objects (%) [4]: 0% | Population Membrane Permeable-Phenotype (%) [4]: 9% and 11% | Population Mitochondria Different-Phenotype (%) [4]: 36% and 23% | Population Mitotic Cells (%) [4]: 27% and 39% | Population Normal (%) [4]: 100% | Population Pyknosed Nuclei (%) [4]: 29% and 19% | Population Tubulin-Different-Phenotype (%) [4]: 63% and 71% | Total Cell Count [4]: 249 and 210 | Population Apoptotic (%) [5]: 52% and 53% | Population Fragmented Nuclei (%) [5]: 16% and 12% | Population Healthy Nuclei (%) [5]: 65% and 73% | Population Hoechst High Intensity Objects (%) [5]: 0% | Population Membrane Permeable-Phenotype (%) [5]: 3% and 5% | Population Mitochondria Different-Phenotype (%) [5]: 3% and 2% | Population Mitotic Cells (%) [5]: 47% and 46% | Population Normal (%) [5]: 100% | Population Pyknosed Nuclei (%) [5]: 17% and 14% | Population Tubulin-Different-Phenotype (%) [5]: 23% and 13% | Total Cell Count [5]: 206 and 194 | Population Apoptotic (%) [6]: 83% and 76% | Population Fragmented Nuclei (%) [6]: 35% and 30% | Population Healthy Nuclei (%) [6]: 57% | Population Hoechst High Intensity Objects (%) [6]: 0% | Population Membrane Permeable-Phenotype (%) [6]: 8% and 3% | Population Mitochondria Different-Phenotype (%) [6]: 12% and 20% | Population Mitotic Cells (%) [6]: 16% and 23% | Population Normal (%) [6]: 100% and 99% | Population Pyknosed Nuclei (%) [6]: 6% and 12% | Population Tubulin-Different-Phenotype (%) [6]: 79% and 67% | Total Cell Count [6]: 258 and 314

CCN1C(=O)N(c2c(F)c(OC)cc(OC)c2F)Cc2cnc3[nH]c(CN4CCOCC4)cc3c21 [PEMIGATINIB]
Population Apoptotic (%) [1]: 60% and 45% | Population Fragmented Nuclei (%) [1]: 8% | Population Healthy Nuclei (%) [1]: 75% and 58% | Population Hoechst High Intensity Objects (%) [1]: 0% | Population Membrane Permeable-Phenotype (%) [1]: 3% and 8% | Population Mitochondria Different-Phenotype (%) [1]: 1% | Population Mitotic Cells (%) [1]: 40% and 54% | Population Normal (%) [1]: 99% and 100% | Population Pyknosed Nuclei (%) [1]: 15% and 33% | Population Tubulin-Different-Phenotype (%) [1]: 13% and 14% | Total Cell Count [1]: 220 and 246 | Population Apoptotic (%) [2]: 57% and 38% | Population Fragmented Nuclei (%) [2]: 12% and 20% | Population Healthy Nuclei (%) [2]: 53% and 51% | Population Hoechst High Intensity Objects (%) [2]: 0% | Population Membrane Permeable-Phenotype (%) [2]: 8% and 12% | Population Mitochondria Different-Phenotype (%) [2]: 1% and 4% | Population Mitotic Cells (%) [2]: 42% and 61% | Population Normal (%) [2]: 100% | Population Pyknosed Nuclei (%) [2]: 33% and 28% | Population Tubulin-Different-Phenotype (%) [2]: 37% and 26% | Total Cell Count [2]: 134 and 190 | Population Apoptotic (%) [3]: 72% and 67% | Population Fragmented Nuclei (%) [3]: 8% and 7% | Population Healthy Nuclei (%) [3]: 76% and 61% | Population Hoechst High Intensity Objects (%) [3]: 0% | Population Membrane Permeable-Phenotype (%) [3]: 5% and 7% | Population Mitochondria Different-Phenotype (%) [3]: 1% and 0% | Population Mitotic Cells (%) [3]: 27% and 32% | Population Normal (%) [3]: 99% and 100% | Population Pyknosed Nuclei (%) [3]: 15% and 30% | Population Tubulin-Different-Phenotype (%) [3]: 7% and 14% | Total Cell Count [3]: 237 and 226 | Population Apoptotic (%) [4]: 69% and 46% | Population Fragmented Nuclei (%) [4]: 16% and 20% | Population Healthy Nuclei (%) [4]: 57% and 50% | Population Hoechst High Intensity Objects (%) [4]: 0% | Population Membrane Permeable-Phenotype (%) [4]: 3% and 5% | Population Mitochondria Different-Phenotype (%) [4]: 3% | Population Mitotic Cells (%) [4]: 30% and 53% | Population Normal (%) [4]: 100% | Population Pyknosed Nuclei (%) [4]: 26% and 28% | Population Tubulin-Different-Phenotype (%) [4]: 29% and 11% | Total Cell Count [4]: 136 and 182 | Population Apoptotic (%) [5]: 75% and 71% | Population Fragmented Nuclei (%) [5]: 10% | Population Healthy Nuclei (%) [5]: 76% and 60% | Population Hoechst High Intensity Objects (%) [5]: 0% | Population Membrane Permeable-Phenotype (%) [5]: 5% and 3% | Population Mitochondria Different-Phenotype (%) [5]: 0% | Population Mitotic Cells (%) [5]: 24% and 28% | Population Normal (%) [5]: 99% | Population Pyknosed Nuclei (%) [5]: 13% and 28% | Population Tubulin-Different-Phenotype (%) [5]: 5% and 8% | Total Cell Count [5]: 240 and 232 | Population Apoptotic (%) [6]: 81% and 83% | Population Fragmented Nuclei (%) [6]: 17% and 25% | Population Healthy Nuclei (%) [6]: 57% and 51% | Population Hoechst High Intensity Objects (%) [6]: 0% | Population Membrane Permeable-Phenotype (%) [6]: 5% and 8% | Population Mitochondria Different-Phenotype (%) [6]: 1% | Population Mitotic Cells (%) [6]: 18% and 16% | Population Normal (%) [6]: 100% | Population Pyknosed Nuclei (%) [6]: 25% and 22% | Population Tubulin-Different-Phenotype (%) [6]: 25% and 18% | Total Cell Count [6]: 128 and 166

CC(=O)O[C@H]1C(=O)[C@@]2(C)[C@H]([C@H](OC(=O)c3ccccc3)[C@]3(O)C[C@H](OC(=O)[C@H](O)[C@@H](NC(=O)c4ccccc4)c4ccccc4)C(C)=C1C3(C)C)[C@]1(OC(C)=O)CO[C@@H]1C[C@@H]2O [PACLITAXEL]
Population Apoptotic (%) [2]: 50% and 51% and 43% and 57% | Population Fragmented Nuclei (%) [2]: 18% and 14% and 8% and 16% | Population Healthy Nuclei (%) [2]: 60% and 57% and 66% | Population Hoechst High Intensity Objects (%) [2]: 0% | Population Membrane Permeable-Phenotype (%) [2]: 2% and 1% | Population Mitochondria Different-Phenotype (%) [2]: 4% and 1% and 2% and 7% | Population Mitotic Cells (%) [2]: 50% and 48% and 56% and 42% | Population Normal (%) [2]: 100% and 99% | Population Pyknosed Nuclei (%) [2]: 21% and 28% and 24% and 17% | Population Tubulin-Different-Phenotype (%) [2]: 14% and 15% and 13% | Population Apoptotic (%) [4]: 68% and 71% and 75% and 53% | Population Fragmented Nuclei (%) [4]: 14% and 11% and 18% | Population Healthy Nuclei (%) [4]: 61% and 56% and 63% | Population Hoechst High Intensity Objects (%) [4]: 0% | Population Membrane Permeable-Phenotype (%) [4]: 0% and 2% and 1% | Population Mitochondria Different-Phenotype (%) [4]: 4% and 10% and 7% and 8% | Population Mitotic Cells (%) [4]: 31% and 28% and 24% and 46% | Population Normal (%) [4]: 100% and 99% | Population Pyknosed Nuclei (%) [4]: 23% and 28% and 25% and 19% | Population Apoptotic (%) [6]: 92% and 82% and 86% and 71% | Population Fragmented Nuclei (%) [6]: 23% and 16% and 19% and 22% | Population Healthy Nuclei (%) [6]: 60% and 62% and 63% | Population Hoechst High Intensity Objects (%) [6]: 0% | Population Membrane Permeable-Phenotype (%) [6]: 1% and 7% and 3% | Population Mitochondria Different-Phenotype (%) [6]: 6% and 9% and 7% | Population Normal (%) [6]: 100% and 99% | Population Pyknosed Nuclei (%) [6]: 15% and 20% and 16% | Population Tubulin-Different-Phenotype (%) [6]: 14% and 19% and 11% and 10%
